# MsrA act = bovine methionine sulfoxide reductase A activation; activation, % at 10.6 µM; 360,000 tested, 0.3% active; purified bovine MsrA, absorbance read-out; AID 602163; in the data active = activation above about 7.5%
# p-CIP stab down = p/CIP protein destabilization | decrease of EGFP signal, % at 10 µM | F442A p/CIP-EGFP cells, EGFP fluorescence, 16 h | AID 1984 | 290,000 tested, 0.01% active | Q05BA5;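 active = EGFP signal decrease of at least 30% at 10 µM or well 3 SD below plate mean, unless failing retest; inactive = the rest, including hits failing retest or dose response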
# Target sequence (Q05BA5 1-1403): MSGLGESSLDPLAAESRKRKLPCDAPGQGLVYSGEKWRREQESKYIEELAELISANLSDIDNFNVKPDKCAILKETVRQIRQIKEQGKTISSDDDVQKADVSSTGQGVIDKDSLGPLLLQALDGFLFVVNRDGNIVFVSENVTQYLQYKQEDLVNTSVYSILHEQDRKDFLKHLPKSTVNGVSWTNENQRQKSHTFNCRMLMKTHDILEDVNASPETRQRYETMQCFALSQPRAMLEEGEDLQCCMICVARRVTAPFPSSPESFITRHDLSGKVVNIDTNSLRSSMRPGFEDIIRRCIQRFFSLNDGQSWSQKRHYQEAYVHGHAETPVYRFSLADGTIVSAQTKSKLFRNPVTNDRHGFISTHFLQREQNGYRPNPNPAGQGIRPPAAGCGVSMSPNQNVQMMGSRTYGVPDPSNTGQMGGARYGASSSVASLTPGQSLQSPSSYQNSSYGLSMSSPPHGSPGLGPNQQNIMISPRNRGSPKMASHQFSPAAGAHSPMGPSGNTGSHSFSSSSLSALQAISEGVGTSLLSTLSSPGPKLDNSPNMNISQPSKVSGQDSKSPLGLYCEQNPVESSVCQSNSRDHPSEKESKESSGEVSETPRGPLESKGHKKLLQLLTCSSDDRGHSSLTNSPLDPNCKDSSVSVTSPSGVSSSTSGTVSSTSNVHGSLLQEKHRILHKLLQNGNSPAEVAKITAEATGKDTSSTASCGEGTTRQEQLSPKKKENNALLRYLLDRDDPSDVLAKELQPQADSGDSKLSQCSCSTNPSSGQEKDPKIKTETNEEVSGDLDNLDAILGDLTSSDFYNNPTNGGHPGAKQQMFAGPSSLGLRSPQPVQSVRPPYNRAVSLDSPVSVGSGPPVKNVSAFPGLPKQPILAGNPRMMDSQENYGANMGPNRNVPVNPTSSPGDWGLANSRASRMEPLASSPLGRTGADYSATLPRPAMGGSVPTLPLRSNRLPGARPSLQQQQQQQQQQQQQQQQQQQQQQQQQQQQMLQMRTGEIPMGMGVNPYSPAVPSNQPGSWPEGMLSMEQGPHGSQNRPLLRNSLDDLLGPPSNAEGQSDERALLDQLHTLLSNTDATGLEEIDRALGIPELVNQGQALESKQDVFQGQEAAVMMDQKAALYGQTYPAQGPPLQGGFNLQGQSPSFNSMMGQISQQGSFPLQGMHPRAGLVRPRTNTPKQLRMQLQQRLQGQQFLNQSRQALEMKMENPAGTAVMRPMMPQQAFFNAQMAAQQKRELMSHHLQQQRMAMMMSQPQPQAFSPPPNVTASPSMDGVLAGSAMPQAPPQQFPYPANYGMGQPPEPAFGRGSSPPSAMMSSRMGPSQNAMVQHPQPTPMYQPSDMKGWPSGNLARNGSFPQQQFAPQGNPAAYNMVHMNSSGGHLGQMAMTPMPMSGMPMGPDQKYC
# MsrA inhibitor = inhibitors of bovine MsrA. 360,000 tested, 0.75% active. inhibition, % at 15.5 µM. purified bovine MsrA, absorbance read-out
# MT1-MMP act inh = MT1-MMP (human) activation inhibition; AID 651647; 360,000 tested, 0.061% active; HT1080 RFP-PRO-GFP cells, GFP/RFP ratio fluorescence, overnight; percent of plate control window, DMSO zero; P50281; GFP/RFP ratio change, % at 20 µM;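 active = GFP/RFP ratio change of at least 30% with cell ATP level not reduced by more than half and red fluorescence within 50% of control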
#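 Compound: 20 µM single dose, 1% DMSO / System: HT1080 RFP-PRO-GFP cells / Controls: DMSO and RFP-L50D-GFP cell wells / Read-out basis: GFP/RFP fluorescence ratio / Schedule: overnight compound exposure at 37 °C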
# SKN-1 inh = blocks SKN-1 activity in C. elegans; C. elegans VP596 Pgst-4::GFP/RFP ratio, acrylamide-induced, 24 h; inhibition, % at 21.8 µM; 360,000 tested, 0.49% active; AID 624304;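 active = interference check ratio from 0.5 to 1.5 plus GFP to RFP signal ratio inhibition reaching or exceeding a fixed threshold, cut at about 30% in these data, passing the limit was not always enough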
# MsrA inh confirm = confirmation of bovine MsrA inhibitors | shares compounds with MsrA inhibitor | purified bovine MsrA, absorbance read-out | inhibition, % at 15.5 µM | 2,300 tested, 41% active;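 note: coupled to thioredoxin reductase with NADPH and selenocystamine and DMSO as substrate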
# Numbers stand for hits; 0 = inactive; - = no result shown. Sampled rows, rich in hits. Any-hit rate of the full collection: about 1.6%. Cut-off read from the data, not from the text of the source, unless noted: active = inhibition above about 4.5%; inactive = the rest.
SMILES,MsrA act,p-CIP stab down,MsrA inhibitor,MT1-MMP act inh,SKN-1 inh,MsrA inh confirm
CCCCc1nnn2c1C1c3cc(Br)ccc3CCN1C(=O)C2 (stereo not drawn),-,-,0,-,-,-
Cc1nnc(C)n1/N=C/c1ccc(-c2ccccc2Cl)o1,0,0,5.2,0,0,4.9
COC(=O)c1cc2c(c3c4cc(OC)ccc4n(S(=O)(=O)c4ccc(F)cc4)c13)C(=O)N(C)C2,-,-,0,-,-,-
O=C(Cc1ccc2cccnc2c1)c1ccc(O)cc1O,0,0,5.0,0,0,0
O=c1cc(-c2ccc(O)c(O)c2)oc2c(C3O[C@H](CO)[C@@H](O)[C@H](O)[C@H]3O)c(O)cc(O)c12 (stereo partly drawn),0,0,5.6,0,0,0
CC(=O)N(C)C[C@@H]1OCc2ccccc2-c2c(n(C)c3ccccc23)C(=O)N([C@@H](C)CO)C[C@@H]1C,-,-,0,-,-,-
O=[N+]([O-])c1c(Nc2ccccc2O)cc(N2CCOCC2)c2nonc12,0,0,18.0,0,0,24.3
COC(=O)c1c(-c2ccc(OC)cc2)c2c(c3c4cc(OC)ccc4n(S(=O)(=O)c4ccc(C)cc4)c13)C(=O)N(C)C2,-,-,0,-,-,-
COCCn1c(SCC(N)=O)nc2c(c1=O)SC(C)C2 (stereo not drawn),0,0,4.7,0,0,0
O=C(O)c1cccc(NC2=C(Cl)C(=O)c3ccccc3C2=O)c1,0,0,4.9,0,0,0
CC1(C)CC(=O)C2=C(C1)Nc1ccccc1NC2c1ccc2c(c1)OCO2 (stereo not drawn),0,0,6.6,0,0,0
CC1CC(C)CN(C(=O)c2ccncc2)C1 (stereo not drawn),0,0,0,0,0,-
CCCCOC(=O)Nc1ccc(C(N)=O)cc1,0,0,0,0,0,-
O=C(N/N=C/c1ccco1)c1cc(=O)[nH]c2ccccc12,0,0,0,0,0,-
CCOC(=O)c1c(NC(=O)C(=O)N/N=C/c2ccc(O)c(OC)c2)sc2c1CCCCC2,0,0,5.0,0,0,0
CC(C)CNc1cccc2c1S(=O)(=O)N[C@@H](C)CO2,-,-,0,-,-,-
O=C(NCCn1ccc2ccccc21)C1CCCCC1,0,0,0,0,0,-
COC(=O)[C@@H](Cc1ccccc1)N[C@H](/C=C/c1ccccc1)[C@@H](O)Cc1ccccc1,-,-,0,-,-,-
CCC(=O)Nn1c(C2CCC2)nc2ccccc2c1=O,0,0,0,0,0,-
O=C(N/N=C/c1sc(N2CCOCC2)nc1-c1ccccc1)c1ccccc1F,-,0,-,-,-,-
Cn1c2c(c(=O)n(C)c1=O)C(C(F)(F)F)(C(F)(F)F)N=C(c1ccccc1Cl)N2,0,0,9.1,0,0,6.7
CCOc1cc(/C=N\NC(=O)c2c(C)nc3ccccn23)ccc1O,0,0,5.6,0,0,4.9
O=C(N/N=C/c1cccnc1)/C(=C\c1cccs1)NC(=O)c1ccccc1,0,0,7.3,0,0,4.7
O=[N+]([O-])c1ccc(Sc2nc3ccccc3[nH]2)c(Cl)c1,-,-,0,-,-,-
Cc1cc(NS(=O)(=O)c2ccc(NC(=O)/C=C/c3ccco3)cc2)nc(C)n1,0,0,6.7,0,0,4.8
SMILES,MsrA act,p-CIP stab down,MsrA inhibitor,MT1-MMP act inh,SKN-1 inh,MsrA inh confirm
O=S(=O)(N/N=C\c1ccc(-c2ccccc2Cl)o1)c1ccccc1,0,0,4.9,0,0,0
CCC(=O)/C=C1/Sc2ccccc2N1CC,0,0,8.2,0,0,0
COc1ccc2c3c(cccc13)OC2=O,0,0,0,0,0,-
CCC(=O)Nc1ccc(C(=O)N/N=C/c2c(C)[nH]c3ccccc23)cc1,0,0,6.5,0,0,4.9
O=C1c2cccc3cc([N+](=O)[O-])cc(c23)C(=O)N1/N=C/c1ccc(O)cc1O,0,0,4.7,0,0,0
Cn1c(=O)c(=O)n(C)c2cc(N3CCCCC3)c(NS(=O)(=O)c3ccc([N+](=O)[O-])cc3)cc21,0,0,4.8,0,0,0
COc1ccc(/C=C/C(=O)Nc2c(C(=O)O)[nH]c3ccccc23)cc1OC,0,0,5.6,0,0,0
Cc1cc(N2CCN(C(=O)OC(C)(C)C)C[C@H]2C)ccc1N1CCS(=O)(=O)CC1,-,-,0,-,-,-
Cc1noc(NS(=O)(=O)c2ccc(NC(=O)c3cnc4scc(C)n4c3=O)cc2)c1C,0,0,5.8,0,0,6.2
O=C(Nc1cccc(F)c1)c1cccc2c1C(=O)N(C1CCCCC1)C2,0,0,0,0,0,-
CC(=O)Cn1nnc2sc3c(c2c1=O)CCC(C(C)(C)C)C3 (stereo not drawn),0,0,0,0,0,-
O=c1c2ccccc2nc(/C=C/c2c[nH]c3ccccc23)n1CCO,0,0,5.0,0,0,0
CC(CNC(=O)[C@@H](Cc1ccccc1)NC(=O)[C@H]1O[C@@H](n2cnc3c(=O)[nH]c(N)nc32)[C@H](O)[C@@H]1O)c1ccccc1 (stereo partly drawn),-,-,0,-,-,-
COc1cc(/C=C/C(=O)Nc2ccncc2)cc(OC)c1OC,0,0,4.7,0,0,0
COC(=O)C1=C(C)N(C)C(=NCc2ccc3c(c2)OCO3)NC1c1ccc(F)cc1 (stereo not drawn),-,-,0,-,-,-
CCOc1cc(/C=N\NC(=O)c2ccc(C)nc2)cc([N+](=O)[O-])c1O,0,0,8.0,0,0,6.4
Cc1ccc(N=c2c([N+](=O)[O-])nn(-c3ccccc3)n2O)c(C)c1,0,0,12.3,0,0,15.0
CCC(=O)/C=C1/Sc2ccc(OC)cc2N1CCO,0,0,0,0,0,-
CC(C)[C@@H](C)/C=C/[C@@H](C)[C@H]1CC[C@@H]2[C@]1(C)CCC1[C@]23C=C[C@]2(C[C@@H](O)CC[C@]12C)N(c1cnccn1)O3 (stereo partly drawn),-,-,0,-,-,-
O=C(Cc1c[nH]c2ccccc12)Nc1ccc(Nc2cccnc2)cc1,-,-,0,-,-,-
CCn1c(C)cc(/C=C2\NC(=O)N(Cc3ccc(Cl)cc3)C2=O)c1C,0,0,0,0,0,-
COC(=O)c1c(C)c2c(C)cc3ccccn3c-2c1C(=O)OC,0,0,4.7,0,0,0
O=C(Nc1ccccc1F)C(=Cc1sc(N2CCOCC2)nc1-c1ccccc1)C(=O)Nc1ccccc1F,0,0,4.8,0,0,0
Clc1ccc(-c2noc(/C=C/c3ccccc3)n2)cc1,0,0,0,0,0,-
COc1cc(/C=N/Nc2nc3c(c(=O)n(C)c(=O)n3C)n2Cc2ccccc2)ccc1OC(=O)c1ccco1,0,0,5.4,0,0,0
SMILES,MsrA act,p-CIP stab down,MsrA inhibitor,MT1-MMP act inh,SKN-1 inh,MsrA inh confirm
Cc1nc(N/N=C/c2ccc(O)cc2O)cc(N2CCOCC2)n1,0,0,4.8,0,0,0
CC(O)CNc1cc(N)c([N+](=O)[O-])cc1[N+](=O)[O-] (stereo not drawn),0,0,5.2,0,0,6.2
CCC1=[N+](C)CCn2c(C)ccc21,0,0,6.5,0,0,0
COc1cc(/C=C/C2=NNC(=O)CC2)cc(OC)c1OC,0,0,8.2,0,0,0
CCOc1ccccc1-c1cc(C(=O)N/N=C/c2ccc(O)c(OC)c2)c2ccccc2n1,0,0,4.9,0,0,0
CC1Cc2nc(SCC(=O)Nc3ccc4c(c3)OCCO4)n(C)c(=O)c2S1 (stereo not drawn),0,0,5.0,0,0,0
